Where “and” joins values, the source holds several entries; their conditions need not be identical. Equal values may be shown once.
What was measured:
[1] = test system: L1210; assay: Concentration required to inhibit proliferation of cultured lymphoid leukemia L1210 cells to 50% growth over 48 hours; format: functional, cell-based; conditions: Mus musculus, L1210, 48 h
Outline: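 Cultured lymphoid leukemia L1210 cells were exposed to agent for 48 h. IC50 is the micromolar concentration that holds proliferation to 50% growth.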

[2] = test system: P388; assay: Compound was evaluated for antitumor activity against mice implanted with lymphatic leukemia P388 cells (10e6 tumor cells) after intraperitoneal administration of 400 mg/kg per injection (1-5 days); format: functional; conditions: Mus musculus, P388, ip
Outline: (§1)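 Mice implanted ip with 10⁶ lymphocytic leukemia P388 cells; drug given ip on days 1-5. Read-out is % increase in life span (% ILS) versus untreated controls, reported at the highest nontoxic dose tested.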

[3] = test system: L1210; assay: Compound was evaluated for antitumor activity against mice implanted with lymphatic leukemia L1210 cells (10e6 tumor cells) after intraperitoneal administration of 50 mg/kg per injection; format: functional; conditions: Mus musculus, L1210, ip
[4] = Compound's concentration required to inhibit proliferation of cultured KB cells to 50% growth during 48 hours.; format: functional, cell-based; conditions: Homo sapiens
[5] = test system: P388; assay: Compound was evaluated for antitumor activity against mice implanted with lymphatic leukemia P388 cells (10e6 tumor cells) after intraperitoneal administration of 100 mg/kg per injection; format: functional; conditions: Mus musculus, P388, ip
[6] = test system: P388; assay: Compound was evaluated for antitumor activity against mice implanted with lymphatic leukemia P388 cells (10e6 tumor cells) after intraperitoneal administration of 5 mg/kg per injection (1-5 days); format: functional; conditions: Mus musculus, P388, ip; outline: as §1
[7] = test system: L1210 (mouse); assay: Compound was evaluated for antitumor activity against mice implanted with lymphatic leukemia L1210 cells (10e6 tumor cells) after intraperitoneal administration of 50 mg/kg per injection (single dose on day 1); conditions: L1210, ip, 24 h
[8] = test system: L1210; assay: Effect of the compound(10 uM) on DNA synthesis in L1210 cells in culture measured as incorporation of [3H]L-Leu; format: functional, Mus musculus; conditions: in the assay text read “protein synthesis” for “DNA synthesis”
Outline: (§2)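 Cultured L1210 cells were treated with agent at 2.5–50 μM. Labeled precursor incorporation is reported as percent of control: [3H]dThd into DNA, […] into DNA and RNA, and [3H]L-Leu into protein.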

[9] = test system: L1210; assay: Effect of the compound(10 uM) on DNA synthesis in L1210 cells in culture measured as incorporation of [5-3H]-Urd; format: functional, Mus musculus
[10] = test system: L1210; assay: Effect of the compound(10 uM) on RNA synthesis in L1210 cells in culture measured as incorporation of [5-3H]-Urd; format: functional, Mus musculus; outline: as §2
[11] = test system: L1210; assay: Effect of the compound(25 uM) on DNA synthesis in L1210 cells in culture measured as incorporation of [3H]L-Leu; format: functional, Mus musculus; conditions: in the assay text read “protein synthesis” for “DNA synthesis”; outline: as §2
[12] = test system: L1210; assay: Effect of the compound(25 uM) on DNA synthesis in L1210 cells in culture measured as incorporation of [3H]dThd; format: functional, Mus musculus; outline: as §2
[13] = test system: L1210; assay: Effect of the compound(25 uM) on DNA synthesis in L1210 cells in culture measured as incorporation of [5-3H]-Urd; format: functional, Mus musculus; outline: as §2
[14] = test system: L1210; assay: Effect of the compound(25 uM) on RNA synthesis in L1210 cells in culture measured as […]; format: functional, Mus musculus
[15] = test system: L1210; assay: Effect of the compound(5 uM) on DNA synthesis in L1210 cells in culture measured as incorporation of [3H]-L-Leu; format: functional, Mus musculus; conditions: in the assay text read “protein synthesis” for “DNA synthesis”; outline: as §2
[16] = test system: L1210; assay: Effect of the compound(5 uM) on DNA synthesis in L1210 cells in culture measured as incorporation of [5-3H]-Urd; format: functional, Mus musculus; outline: as §2
[17] = test system: L1210; assay: Effect on the mitosis of cultured L1210 cells measured in metaphase at 12 hours and 0 uM concentration; format: functional, Mus musculus
Outline: (§3)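 Cultured L1210 cells were exposed for 12 h to 0, 3, 10, 30, 50 or 100 μM agent. Read-out was the percentage of cells in metaphase.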

[18] = test system: L1210; assay: Effect on the mitosis of cultured L1210 cells measured in metaphase at 12 hours and 10 uM concentration; format: functional, Mus musculus; outline: as §3
[19] = test system: L1210; assay: Effect on the mitosis of cultured L1210 cells measured in metaphase at 12 hours and 100 uM concentration; format: functional, Mus musculus; outline: as §3
[20] = test system: L1210; assay: Effect on the mitosis of cultured L1210 cells measured in metaphase at 12 hours and 3 uM concentration; format: functional, Mus musculus; outline: as §3
[21] = test system: P388; assay: Compound was evaluated for antitumor activity against mice implanted with lymphatic leukemia P388 cells (10e6 tumor cells) after intraperitoneal administration of 75 mg/kg per injection (1-5 days); format: functional; conditions: Mus musculus, P388, ip; outline: as §1
[22] = test system: L1210; assay: Effect on the mitosis of cultured L1210 cells measured in metaphase at 12 hours and 30 uM concentration; format: functional, Mus musculus; outline: as §3
[23] = test system: L1210; assay: Effect of the compound(5 uM) on RNA synthesis in L1210 cells in culture measured as […]; format: functional, Mus musculus
[24] = test system: P388; assay: Compound was evaluated for antitumor activity against mice implanted with lymphatic leukemia P388 cells (10e6 tumor cells) after intraperitoneal administration of 300 mg/kg per injection (1-5 days); format: functional; conditions: Mus musculus, P388, ip; outline: as §1
[25] = test system: L1210; assay: Effect of the compound(10 uM) on DNA synthesis in L1210 cells in culture measured as incorporation of [3H]dThd; format: functional, Mus musculus; outline: as §2
[26] = test system: L1210; assay: Effect of the compound(2.5 uM) on DNA synthesis in L1210 cells in culture measured as incorporation of [3H]L-Leu; format: functional, Mus musculus; conditions: in the assay text read “protein synthesis” for “DNA synthesis”; outline: as §2
[27] = test system: L1210; assay: Effect of the compound(2.5 uM) on RNA synthesis in L1210 cells in culture measured as […]; format: functional, Mus musculus
[28] = test system: P388; assay: Compound was evaluated for antitumor activity against mice implanted with lymphatic leukemia P388 cells (10e6 tumor cells) after intraperitoneal administration of 13 mg/kg per injection (1-5 days); format: functional; conditions: Mus musculus, P388, ip; outline: as §1
[29] = test system: L1210; assay: Effect of the compound(2.5 uM) on DNA synthesis in L1210 cells in culture measured as incorporation of [5-3H]-Urd; format: functional, Mus musculus

SMILES: CCOC(=O)Nc1cc(N[C@@H](C)C(=O)c2ccccc2)c([N+](=O)[O-])c(N)n1
- IC50 [1]: 27 µM
- ILS at 400 mg/kg [2]: 39%

SMILES: CCOC(=O)Nc1cc(NC(c2ccccc2)c2ccccc2)c([N+](=O)[O-])c(N)n1
- ILS at 50 mg/kg [3]: 0%

SMILES: CCOC(=O)Nc1cc(N)c(N)c(N)n1
- IC50 [4]: 10 µM
- ILS at 100 mg/kg [5]: 0%

SMILES: CCOC(=O)Nc1cc(NC(C)/C(=N/O)c2ccc(O)cc2)c([N+](=O)[O-])c(N)n1 (centres undefined)
- IC50 [1]: 18 µM
- ILS at 5 mg/kg [6]: 57%

SMILES: CCOC(=O)Nc1cc(N(C)CC(O)c2ccccc2)c(N)c(N)n1 (centres undefined)
- ILS at 50 mg/kg [7]: 4%

SMILES: COC(=O)Nc1cc(NC(C)/C(=N/O)c2ccccc2)c([N+](=O)[O-])c(N)n1 (centres undefined)
- Control [8]: 40%
- Uridine incorporation into DNA (% of control) [9]: 46% and 62%
- Control [10]: 52%
- IC50 [1]: 5.8 µM
- Control [11]: 26%
- Control [12]: 21%
- Control [13]: 65%
- Control [14]: 64%
- Control [15]: 79%
- Control [16]: 52% and 89%
- Cells in metaphase [17]: 2%
- Cells in metaphase [18]: 3%
- Cells in metaphase [19]: 14%
- Cells in metaphase [20]: 3%
- ILS at 75 mg/kg [21]: 82%
- Cells in metaphase [22]: 25%
- Control [23]: 86%

SMILES: CCOC(=O)Nc1cc(NC(C)C(=O)c2ccccc2)c([N+](=O)[O-])c(N)n1 (centres undefined)
- IC50 [1]: 37 µM
- ILS at 300 mg/kg [24]: 2%

SMILES: CCOC(=O)Nc1cc(NC(C)/C(=N/O)c2ccc(OC)cc2)c([N+](=O)[O-])c(N)n1 (centres undefined)
- Control [8]: 82%
- Control [25]: 44%
- Uridine incorporation into DNA (% of control) [9]: 39%
- Control [10]: 35%
- Control [26]: 69%
- IC50 [1]: 4.2 µM
- Control [27]: 55%
- Control [15]: 87%
- Control [16]: 60%
- Cells in metaphase [17]: 2%
- Cells in metaphase [18]: 26%
- Cells in metaphase [19]: 2%
- Cells in metaphase [20]: 6%
- ILS at 13 mg/kg [28]: 84%
- Control [29]: 78% and 73%
- Cells in metaphase [22]: 24%
- Control [23]: 47%

Reference: ChEMBL document CHEMBL1126221, “Antimitotic agents: structure-activity studies with some pyridine derivatives” (J Med Chem, 1992)
